Measurements from ChEMBL document CHEMBL3526016, “Interaction of lapatinib with cytochrome P450 3A5” (Drug Metab Dispos, 2012).

Assays:
Format in all cases: ADME
[1] = target: T1, Cytochrome P450 3A5 (Homo sapiens, UniProt P20815); experiment: Inhibition of human recombinant CYP3A5 using testosterone as substrate assessed as testosterone 6-beta-hydroxylation at 5 to 50 uM preincubated up to 30 mins with NADPH followed by substrate addition measured after 10 mins by LC/MS/MS analysis; details: recombinant enzyme
Outline: (§1)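 Primary incubation at 37°C (n=3) held 20 pmol/ml rCYP3A5 in 100 mM phosphate (pH 7.4), 0.1% DMSO and 0.9% ACN, with inhibitor; lapatinib was at 2.5–50 µM. NADPH started the reaction; buffer replaced it in negative controls. At 0, 3, 8, 15, 22 and 30 min, aliquots were diluted 10-fold into 200 µM testosterone or 25 µM midazolam with NADPH regenerating system for 10 min at 37°C. 6β-Hydroxytestosterone or 1'-hydroxymidazolam was measured by LC/MS/MS. Ln % residual activity was regressed against time to give kobs.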

[2] = target: T1, Cytochrome P450 3A5; experiment: Drug level assessed as recombinant human CYP3A5-mediated compound formation treated with lapatinib at 50 uM after 60 mins by GSH trapping assay in presence of NADPH; details: recombinant enzyme, 1 h
Outline: (§2)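 Recombinant CYP3A5 at 50 pmol/ml with 5 mM GSH and an NADPH regenerating system in 100 mM potassium phosphate (pH 7.4) was pre-warmed at 37°C. Substrate was added to start the reaction. After 60 min it was quenched with ice-cold ACN and centrifuged, and the supernatant was dried under nitrogen and reconstituted. Adducts were detected by LC/MS/MS MRM scans. Negative controls omitted substrate, NADPH or GSH.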

[3] = target: T1, Cytochrome P450 3A5; experiment: Drug level assessed as recombinant human CYP3A5-mediated compound formation treated with O-dealkylated lapatinib at 50 uM after 60 mins by GSH trapping assay in presence of NADPH; details: recombinant enzyme, 1 h; outline: as §2
[4] = target: T1, Cytochrome P450 3A5; experiment: Inhibition of human recombinant CYP3A5 at 50 uM preincubated up to 30 mins with NADPH in presence of GSH; details: recombinant enzyme
Outline: (§3)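 Primary incubation at 37°C contained 20 pmol/ml rCYP3A5 in 100 mM phosphate (pH 7.4) with 50 µM lapatinib and NADPH, with or without 2 mM GSH. At 0–30 min, aliquots were diluted 10-fold into secondary incubations with 200 µM testosterone and NADPH regenerating system for 10 min at 37°C. 6β-Hydroxytestosterone was measured by LC/MS/MS. Triplicates were run.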

[5] = target: T1, Cytochrome P450 3A5; experiment: Irreversible inhibition of human recombinant CYP3A5 using testosterone as substrate assessed as residual enzyme activity at 50 uM preincubated up to 30 mins with NADPH followed by substrate addition measured after dialysis
Outline: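 200 pmol/ml rCYP3A5 with 50 µM lapatinib and NADPH in 100 mM phosphate (pH 7.4) was incubated for 30 min at 37°C (n=3). Mixtures were dialysed (12000–14000 Da cut-off) against buffer at 4°C with one buffer change at 2 h, then for 4 h more. Aliquots before and after dialysis were assayed with 200 µM testosterone for 10 min at 37°C. 6β-Hydroxytestosterone was measured by LC/MS/MS.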

[6] = target: T1, Cytochrome P450 3A5; experiment: Drug metabolism assessed as recombinant human CYP3A5-mediated quinoneimine metabolite formation by measuring retention time at 50 uM after 60 mins by GSH trapping assay in presence of NADPH; details: recombinant enzyme, 1 h; outline: as §2
[7] = target: T1, Cytochrome P450 3A5; experiment: Inhibition of human recombinant CYP3A5 assessed as metabolite-inhibitor complex formation at 50 uM preincubated for 3 to 5 mins with NADPH A followed by NADPH B addition measured every 1 min for 10 mins by UV absorbance spectra analysis; details: recombinant enzyme
Outline: (§4)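 For difference spectra, 50 µM compound with 100 pmol/ml recombinant enzyme and NADPH A in 100 mM potassium phosphate (pH 7.4) was pre-warmed at 37°C for 3–5 min. NADPH B was added to start the reaction. The mixture was scanned from 430 to 495 nm every 1 min for 10 min at 37°C against a reference cuvette, normalized to 0 min. The negative control replaced NADPH B with buffer.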

[8] = target: Cytochrome P450 3A4 (Homo sapiens, UniProt P08684); experiment: Inhibition of human recombinant CYP3A4 assessed as metabolite-inhibitor complex formation at 50 uM preincubated for 3 to 5 mins with NADPH A followed by NADPH B addition measured every 1 min for 10 mins by UV absorbance spectra analysis; details: recombinant enzyme; outline: as §4
[9] = target: T2, CYP3A5 (Homo sapiens, UniProt P20815); experiment: Inhibition of human recombinant CYP3A5 assessed as reduction of enzyme-CO complex formation at 50 uM preincubated for 3 to 5 mins with NADPH B followed by NADPH A addition measured after 30 mins by CO difference spectroscopy relative to control
Outline: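 rCYP3A5 640 pmol/ml with 50 μM inhibitor in 100 mM potassium phosphate pH 7.4, prewarmed 3–5 min at 37°C, NADPH-initiated, incubated 30 min at 37°C (n=3). Quenched in buffer with EDTA, glycerol, NP-40, safranin O; split sample/reference, CO bubbled (~100 bubbles). P450 content = (ΔA450−ΔA490)/0.091; controls without NADPH.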

[10] = target: CYP3A4 (Homo sapiens, UniProt P08684); experiment: Ratio of Kinact to Ki for recombinant human CYP3A4 using testosterone as substrate; details: recombinant human CYP3A4, probe testosterone
[11] = target: T1, Cytochrome P450 3A5; experiment: Inhibition of human recombinant CYP3A5 using testosterone as substrate assessed as testosterone 6-beta-hydroxylation at 2.5 to 50 uM preincubated up to 30 mins with NADPH followed by substrate addition by LC/MS/MS analysis; details: recombinant enzyme, TDE = time-dependent effect
Outline: (§5)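 Primary: rCYP3A5 20 pmol/ml, inhibitor 2.5–50 μM, 100 mM phosphate pH 7.4, 37°C, NADPH-initiated; aliquots at 0–30 min diluted 10-fold into secondary mix with 200 μM testosterone plus NADPH regenerating system, 10 min at 37°C. 6β-hydroxytestosterone by LC/MS/MS, triplicate. ln % residual activity vs time gave kobs; KI, kinact from Kitz-Wilson plot.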

[12] = target: T1, Cytochrome P450 3A5; experiment: Inhibition of human recombinant CYP3A5 at 50 uM preincubated up to 30 mins with NADPH in absence of GSH; details: recombinant enzyme; outline: as §3
[13] = target: T1, Cytochrome P450 3A5; experiment: Inhibition of human recombinant CYP3A5 using testosterone as substrate assessed as testosterone 6beta-hydroxylation at 50 uM preincubated up to 30 mins with NADPH followed by substrate addition measured after 10 mins by LC/MS/MS analysis; details: recombinant enzyme; outline: as §1
[14] = target: T1, Cytochrome P450 3A5; experiment: Inhibition of human recombinant CYP3A5 using testosterone as substrate assessed as testosterone 6-beta-hydroxylation at 50 uM preincubated up to 30 mins without NADPH followed by substrate addition measured after 10 mins by LC/MS/MS analysis; details: recombinant enzyme; outline: as §1
[15] = target: T1, Cytochrome P450 3A5; experiment: (§6) Inhibition of human recombinant CYP3A5 using testosterone as substrate assessed as testosterone 6-beta-hydroxylation preincubated up to 30 mins with NADPH followed by substrate addition measured after 10 mins by LC/MS/MS analysis; outline: as §5
[16] = target: T2, CYP3A5; experiment: as §6; details: human, recombinant human CYP3A5, probe testosterone; outline: as §5
[17] = target: T1, Cytochrome P450 3A5; experiment: Inhibition of human recombinant CYP3A5 using midazolam as substrate assessed as midazolam 1'-hydroxylation at 2.5 to 50 uM preincubated up to 30 mins with NADPH followed by substrate addition measured after 10 mins by LC/MS/MS analysis; details: recombinant enzyme; outline: as §1
[18] = target: T2, CYP3A5; experiment: Ratio of Kinact to Ki for recombinant human CYP3A5 using testosterone as substrate; details: recombinant human CYP3A5, probe testosterone; outline: as §5

T1 sequence (P20815 whole entry): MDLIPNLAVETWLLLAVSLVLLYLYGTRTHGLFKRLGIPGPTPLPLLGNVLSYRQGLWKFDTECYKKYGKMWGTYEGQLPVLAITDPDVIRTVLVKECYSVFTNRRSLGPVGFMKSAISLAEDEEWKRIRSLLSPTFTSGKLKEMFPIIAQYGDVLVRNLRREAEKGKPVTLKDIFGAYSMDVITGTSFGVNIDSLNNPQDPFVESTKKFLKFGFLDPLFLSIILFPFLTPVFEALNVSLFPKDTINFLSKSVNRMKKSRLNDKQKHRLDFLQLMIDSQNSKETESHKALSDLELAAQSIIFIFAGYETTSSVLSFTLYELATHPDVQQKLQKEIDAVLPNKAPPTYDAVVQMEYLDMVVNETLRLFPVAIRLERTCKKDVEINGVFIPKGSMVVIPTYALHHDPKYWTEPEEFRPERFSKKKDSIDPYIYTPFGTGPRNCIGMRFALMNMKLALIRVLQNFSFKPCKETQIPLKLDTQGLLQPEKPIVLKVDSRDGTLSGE
T2 sequence (P20815 whole entry): as above
CYP3A4, sequence (P08684 whole entry): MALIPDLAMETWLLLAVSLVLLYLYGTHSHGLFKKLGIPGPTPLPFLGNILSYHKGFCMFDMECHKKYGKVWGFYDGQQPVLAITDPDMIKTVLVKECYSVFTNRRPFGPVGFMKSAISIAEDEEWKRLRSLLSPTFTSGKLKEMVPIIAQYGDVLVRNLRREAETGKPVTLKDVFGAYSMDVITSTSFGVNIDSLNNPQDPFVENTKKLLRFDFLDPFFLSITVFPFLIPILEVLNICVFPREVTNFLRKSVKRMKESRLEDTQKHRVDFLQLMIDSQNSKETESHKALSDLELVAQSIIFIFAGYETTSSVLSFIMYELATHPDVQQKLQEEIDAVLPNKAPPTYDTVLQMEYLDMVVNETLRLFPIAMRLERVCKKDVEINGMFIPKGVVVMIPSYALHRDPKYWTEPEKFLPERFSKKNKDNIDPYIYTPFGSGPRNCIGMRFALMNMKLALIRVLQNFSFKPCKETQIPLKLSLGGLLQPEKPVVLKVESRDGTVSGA
Cytochrome P450 3A4, sequence (P08684 whole entry): as above

CS(=O)(=O)CCNCc1ccc(-c2ccc3ncnc(Nc4ccc(O)c(Cl)c4)c3c2)o1
inhibition (INH) [1]: Not Active

CS(=O)(=O)CCNCc1ccc(-c2ccc3ncnc(/N=C4\C=CC(=O)C(Cl)=C4)c3c2)o1
Drug metabolism [2]: metabolite_detected | Drug metabolism [3]: metabolite_detected

CS(=O)(=O)CCNCc1ccc(-c2ccc3ncnc(Nc4ccc(OCc5cccc(F)c5)c(Cl)c4)c3c2)o1 [LAPATINIB]
inhibition (INH) [4]: Not Active | inhibition (INH) [5]: Active | Retention_time [6]: 1.71 min | inhibition (INH) [7]: Not Active | inhibition (INH) [8]: Active | inhibition at 0.5 h, 50 µM [9]: 22% | kinact/KI [10]: 197 M⁻¹ s⁻¹ | inhibition (INH) [11]: tde | inhibition (INH) [12]: Active | inhibition (INH) [13]: Active | inhibition (INH) [14]: Not Active | Ki [15]: 37.6 µM | inhibition (INH) ([15]; human, recombinant enzyme, 10 min): Dose-dependent effect | kinact at 10 min [16]: 0.000377 s⁻¹ | inhibition (INH) [17]: Not Active | kinact/KI [18]: 10 M⁻¹ s⁻¹
